Rows were chosen to be rich in hits. Some 2.8% of all compounds tested hit in one or more screens of this group.
AI-2 QS modul: modulators of Vibrio harveyi AI-2 quorum sensing system | Vibrio harveyi JMH597 AI-2 luminescence/OD600 ratio, 9 h; active compounds read low; strain lacks LuxN and CqsS sensors; 0 = neutral-control median | AID 2094 | activity change, % at 7.5 µM | hit rate 0.4% among 300,000; in the data active means activity change below about -75%, passing the limit was not always enough;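 further: luminescence divided by OD600 gain over 9 h not by final OD600 alone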
T cruzi inh: blocks replication of Trypanosoma cruzi; hit rate 1.4% among 300,000; T. cruzi beta-gal in NIH3T3, luminescence, 90 h; inhibition, % (concentration not given with the values);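 active means mean inhibition across valid replicates above about 55%, limit read from the data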;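 further: signal also drops with host cell toxicity which is not excluded here; 0% = plate median of DMSO wells and 100% = zero luminescence signal; higher percent means less beta-gal luminescence so fewer parasites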
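System: mouse NIH/3T3 fibroblasts infected with β-gal-expressing T. cruzi Tulahuen C4 / Input: NIH/3T3 cells, 5,000 per well / Buffer or medium: Low-serum DMEM with 2% FBS / Probe or stimulus: 5000 reporter trypomastigotes per well / Schedule: ≥90 h infection period, 3 h prior cell attachment / Measured by: GalScreen luminescence, 60 min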
p-CIP stab down: p/CIP protein destabilization; Q05BA5; F442A p/CIP-EGFP cells, EGFP fluorescence, 16 h; decrease of EGFP signal, % at 10 µM; hit rate 0.01% among 290,000; AID 1984;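 active means EGFP signal decrease of at least 30% at 10 µM or well 3 SD below plate mean, unless failing retest; inactive means the rest, including hits failing retest or dose response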
UBC13 inh: human UBC13 polyubiquitination inhibition | UBC13 polyubiquitin chain formation, TR-FRET | hit rate 0.47% among 330,000 | inhibition, % at 20 µM | AID 485273 | P61088; in the data active means inhibition above about 45%, passing the limit was not always enough
Target sequence (P61088 whole entry, looked up): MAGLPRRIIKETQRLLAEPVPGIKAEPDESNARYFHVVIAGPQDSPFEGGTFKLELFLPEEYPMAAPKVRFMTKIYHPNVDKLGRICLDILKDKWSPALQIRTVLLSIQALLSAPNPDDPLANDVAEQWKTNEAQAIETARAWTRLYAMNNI
PP1 inh: counter-screen for PP5 inhibitors: inhibitors of human PP1-alpha. purified PP1alpha, OMFP fluorescence. inhibition, % at 6.7 µM. hit rate 0.9% among 320,000;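 active means inhibition above the mean inhibition of all tested compounds plus 3 SD, computed separately for each screening campaign, cut at about 15% in these data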
Target sequence (P62136 whole entry, looked up): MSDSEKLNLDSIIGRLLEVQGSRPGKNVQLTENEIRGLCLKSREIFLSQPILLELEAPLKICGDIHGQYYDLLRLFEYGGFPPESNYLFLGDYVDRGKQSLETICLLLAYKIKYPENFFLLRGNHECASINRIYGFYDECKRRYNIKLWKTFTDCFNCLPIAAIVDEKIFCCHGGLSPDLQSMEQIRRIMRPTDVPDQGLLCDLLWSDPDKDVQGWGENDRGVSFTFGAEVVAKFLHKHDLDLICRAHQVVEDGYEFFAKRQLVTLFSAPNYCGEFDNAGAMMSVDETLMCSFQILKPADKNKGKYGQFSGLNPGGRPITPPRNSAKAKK
Active calls of the source: *; ! = not active in a repeat.

CCCNC(=O)c1nnsc1S(=O)c1ccc(Cl)cc1 (stereo unspecified) was read as AI-2 QS modul 15, T cruzi inh 67*, p-CIP stab down -4 and UBC13 inh -11.
Cc1cc(=O)n2[nH]c(C)c(-c3ccccc3)c2n1 was read as AI-2 QS modul 7, T cruzi inh -21, p-CIP stab down -18, UBC13 inh 15 and PP1 inh -1.
`COc1ccc(-c2nc3c4ccccc4ccn3c2CN2CCOCC2)cc1OC` gave AI-2 QS modul 9, T cruzi inh 6, p-CIP stab down -8, UBC13 inh 24 and PP1 inh 0.
Screening CCN(CC)C(=O)Cn1c(C)c(/C=C/c2cc[n+](C)cc2)c2ccccc21 returned AI-2 QS modul 10, T cruzi inh 5, p-CIP stab down -64, UBC13 inh -258 and PP1 inh -5.
Nc1nonc1-n1nnc(C(=O)N/N=C/c2ccc(Cl)cc2Cl)c1CN1CCOCC1 was read as AI-2 QS modul 7, T cruzi inh -13, p-CIP stab down 4, UBC13 inh 1 and PP1 inh 2.
Cc1ccccc1Nc1nc(-c2sc(NC(=O)c3ccccc3)nc2C)cs1 was read as AI-2 QS modul 16, T cruzi inh -10, p-CIP stab down -2, UBC13 inh 93* and PP1 inh 3.
Screening COc1ccc(C=O)cc1CN1CCCN(Cc2ccc(Cl)cc2)S1(=O)=O returned AI-2 QS modul -11, T cruzi inh 13, p-CIP stab down 5, UBC13 inh 6 and PP1 inh 1.
Screening Cc1cccc(N(CC(=O)NC2CCCC2)C(=O)c2cc3cc4cccc(C)c4nc3s2)c1C returned AI-2 QS modul 21, T cruzi inh 57*, p-CIP stab down -10, UBC13 inh 4 and PP1 inh -2.
Screening O=C(NC(=S)NNC(=O)c1cccs1)c1ccco1 returned AI-2 QS modul -4, T cruzi inh -22, p-CIP stab down -4, UBC13 inh 2 and PP1 inh 4.
`COc1ccc(-c2nc(N)ncc2-c2ccc(OC)c(OC)c2)c(O)c1` gave AI-2 QS modul 46, T cruzi inh 7, p-CIP stab down 10 and UBC13 inh 4.
For Cc1ccc(C)c(S(=O)(=O)NCc2ccc(C(=O)N3CCN(C)CC3)cc2)c1 the results were AI-2 QS modul 14, p-CIP stab down 18, UBC13 inh 13 and PP1 inh -10.
For CCOC(=O)/C(=C\c1ccc([N+](=O)[O-])o1)NC(=O)c1ccccc1 the results were AI-2 QS modul 14, T cruzi inh 68*, p-CIP stab down -30, UBC13 inh -12 and PP1 inh -3.
Screening COc1cc(C(CCN2CCCC2)c2c(OC)cc(OC)c3c(C)cc(=O)oc23)cc(OC)c1OC (stereo unspecified) returned AI-2 QS modul 17, T cruzi inh 36, p-CIP stab down 2, UBC13 inh 13 and PP1 inh 0.
O=c1[nH]c(-c2ccccc2)nc(-c2ccccc2)c1Cl was read as AI-2 QS modul 8, T cruzi inh -7, UBC13 inh 5 and PP1 inh -2.
For CCc1cc(=O)[nH]c(SCC(=O)N2CCOCC2)n1 the results were AI-2 QS modul 24, T cruzi inh -8, UBC13 inh -2 and PP1 inh -1.
`CC(C)(C)c1ccc(C(=O)NC(=S)NNC(=O)c2cccs2)cc1` gave AI-2 QS modul 3, T cruzi inh 56*, p-CIP stab down -5 and PP1 inh -1.
`O=c1c2ccccc2nc(COc2ccccc2)n1/N=C/c1ccc(O)cc1O` gave AI-2 QS modul 56, T cruzi inh 57*, p-CIP stab down -14, UBC13 inh -9 and PP1 inh -3.
O=C(OCn1ncc(Cl)c(Cl)c1=O)c1ccc(F)cc1 was read as AI-2 QS modul -6, T cruzi inh 63*, p-CIP stab down -4, UBC13 inh 2 and PP1 inh -4.
For O=[N+]([O-])c1ccccc1/C=C/C=N/Nc1ccc(S(=O)(=O)Nc2ccc(Cl)cc2)cc1[N+](=O)[O-] the results were AI-2 QS modul 22, T cruzi inh 68*, p-CIP stab down -21, UBC13 inh -71 and PP1 inh 0.
For CC1C(=O)C(C)C(c2ccc(Br)cc2)NC1c1ccc(Br)cc1 (stereo unspecified) the results were AI-2 QS modul 12, T cruzi inh 68*, p-CIP stab down -4, UBC13 inh -14 and PP1 inh -1.
For N#Cc1ccccc1S(=O)(=O)N1CCN(c2nc(-c3cccnc3)nc3ccccc23)CC1 the results were UBC13 inh 3.
c1ccc(C[C@H]2CN=C(Nc3ccccc3)N2CC2CCCCC2)cc1 was read as UBC13 inh 17.
Screening C/C(=N\NC(=O)c1ccc(Cl)cc1)c1ccc(Br)s1 returned AI-2 QS modul 19, T cruzi inh 58*, p-CIP stab down 17, UBC13 inh 0 and PP1 inh 1.
CSc1nc(N2CCN(CCO)CC2)c2sc3nc(-c4ccco4)c4c(c3c2n1)CCC4 was read as p-CIP stab down 6.
Screening COc1ccc(N(C(=O)c2cnccn2)C(C(=O)NC2CCCCC2)c2cc(OC)c(OC)c(OC)c2)cc1 (stereo unspecified) returned AI-2 QS modul 20, T cruzi inh -8, p-CIP stab down 2, UBC13 inh -3 and PP1 inh -1.
Screening CCN1CCN(CC(=O)N2CCCC(C(=O)c3ccc(Oc4ccccc4)cc3)C2)CC1 (stereo unspecified) returned AI-2 QS modul -8, T cruzi inh 72*, p-CIP stab down -8, UBC13 inh -4 and PP1 inh -2.
`COc1ccc2cc(C(C)C(=O)N3CCC(C(N)=O)CC3)ccc2c1` (stereo unspecified) gave AI-2 QS modul -9, T cruzi inh 1, p-CIP stab down -11, UBC13 inh 2 and PP1 inh 1.
OCCNc1nc(Nc2ccc(Br)cc2)nc2ccccc12 was read as AI-2 QS modul -13, T cruzi inh 62*, p-CIP stab down 7, UBC13 inh 43 and PP1 inh 7.
CCc1nnc(N2C(=O)c3ccc(Oc4ccc([N+](=O)[O-])cc4)cc3C2=O)s1 was read as AI-2 QS modul 14, T cruzi inh 3, p-CIP stab down -4, UBC13 inh 3 and PP1 inh 1.
Screening CC(Oc1ccc(Cl)cc1Cl)c1nc(-c2ccc(NC(=O)c3ccncc3)cc2)no1 (stereo unspecified) returned AI-2 QS modul 4, T cruzi inh 55*, p-CIP stab down 6, UBC13 inh 27 and PP1 inh 4.
For Cc1ccc(CNS(=O)(=O)c2ccc3c(c2)n(C)c(=O)c(=O)n3C)cc1 the results were AI-2 QS modul 12, T cruzi inh -10, p-CIP stab down -8, UBC13 inh 3 and PP1 inh -3.
`O=C(Cn1cnc([N+](=O)[O-])n1)N/N=C/c1cccc(Cl)c1` gave AI-2 QS modul 10, T cruzi inh 49, p-CIP stab down 5, UBC13 inh -14 and PP1 inh 1.
For CS(=O)(=O)c1ccc2nc(NC(=O)CCC(=O)c3cccs3)sc2c1 the results were AI-2 QS modul -96*, T cruzi inh 5, p-CIP stab down 10, UBC13 inh -3 and PP1 inh 11.

Source: PubChem BioAssay (several laboratories)
